# Experimental data: the M2OR odorant receptor database
# What was measured:
# Settings in all cases: stereoisomer not certain
# [1] = target: T1, OR2T4 (Homo sapiens) (UniProt Q8NH00)
# T1 sequence (whole entry): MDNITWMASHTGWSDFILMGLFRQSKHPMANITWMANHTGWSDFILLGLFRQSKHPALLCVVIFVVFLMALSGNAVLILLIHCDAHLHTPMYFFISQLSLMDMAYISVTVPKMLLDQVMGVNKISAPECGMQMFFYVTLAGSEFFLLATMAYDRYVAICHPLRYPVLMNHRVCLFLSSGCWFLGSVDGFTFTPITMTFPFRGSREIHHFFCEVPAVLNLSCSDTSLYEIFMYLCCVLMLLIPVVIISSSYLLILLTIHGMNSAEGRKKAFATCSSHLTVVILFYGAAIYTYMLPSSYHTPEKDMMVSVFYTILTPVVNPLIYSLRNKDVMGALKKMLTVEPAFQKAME
# Method in brief: (§1)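 Transient luciferase assays in mammalian cell lines were common, though methods varied by source. The values come from published papers and their supplementary material, with extra details from the original authors when needed. Responsive refers to a measured signal the original authors judged statistically different from baseline, and non-responsive (inactive) to the remainder.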
# [2] = target: T2, OR2T34 (Homo sapiens) (UniProt Q8NGX1)
# T2 sequence (whole entry): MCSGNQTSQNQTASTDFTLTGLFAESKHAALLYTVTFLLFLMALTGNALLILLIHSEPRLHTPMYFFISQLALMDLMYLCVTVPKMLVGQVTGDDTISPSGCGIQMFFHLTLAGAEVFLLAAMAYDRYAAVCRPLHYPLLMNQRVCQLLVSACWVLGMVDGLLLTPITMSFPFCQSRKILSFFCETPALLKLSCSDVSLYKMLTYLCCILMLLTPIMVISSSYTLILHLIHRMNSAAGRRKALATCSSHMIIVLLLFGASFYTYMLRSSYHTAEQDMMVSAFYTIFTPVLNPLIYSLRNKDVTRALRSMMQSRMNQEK
# Method in brief: as §1
# [3] = target: OR2T33 (Homo sapiens) (UniProt Q8NG76)
# Method in brief: as §1
# [4] = target: OR2T35 (Homo sapiens) (UniProt Q8NGX2)
# Method in brief: as §1
# [5] = target: OR2T5 (Homo sapiens) (UniProt Q6IEZ7)
# Method in brief: as §1
# [6] = target: OR2T6 (Homo sapiens) (UniProt Q8NHC8)
# Method in brief: as §1
# [7] = target: OR2T7 (Homo sapiens) (UniProt P0C7T2)
# Method in brief: as §1
# [8] = tested on: OR2T5 K13R K41M G45E
# Method in brief: as §1
# [9] = tested on: OR2T5 K13R L134F
# Method in brief: as §1
# [10] = tested on: OR2T6 C23G
# Method in brief: as §1
# 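Note: active if original authors judged signal statistically different from baseline.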
# OR2T35 (Homo sapiens), sequence (Q8NGX2 whole entry): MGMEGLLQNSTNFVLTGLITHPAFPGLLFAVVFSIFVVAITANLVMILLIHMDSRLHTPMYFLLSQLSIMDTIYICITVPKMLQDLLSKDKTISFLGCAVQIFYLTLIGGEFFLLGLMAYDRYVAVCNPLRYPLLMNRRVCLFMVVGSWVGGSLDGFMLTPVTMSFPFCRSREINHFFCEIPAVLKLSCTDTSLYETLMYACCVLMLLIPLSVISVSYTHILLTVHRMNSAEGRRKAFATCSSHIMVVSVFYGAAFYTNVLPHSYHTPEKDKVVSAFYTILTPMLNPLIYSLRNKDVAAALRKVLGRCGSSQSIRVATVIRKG
# OR2T5 (Homo sapiens), sequence (Q6IEZ7 whole entry): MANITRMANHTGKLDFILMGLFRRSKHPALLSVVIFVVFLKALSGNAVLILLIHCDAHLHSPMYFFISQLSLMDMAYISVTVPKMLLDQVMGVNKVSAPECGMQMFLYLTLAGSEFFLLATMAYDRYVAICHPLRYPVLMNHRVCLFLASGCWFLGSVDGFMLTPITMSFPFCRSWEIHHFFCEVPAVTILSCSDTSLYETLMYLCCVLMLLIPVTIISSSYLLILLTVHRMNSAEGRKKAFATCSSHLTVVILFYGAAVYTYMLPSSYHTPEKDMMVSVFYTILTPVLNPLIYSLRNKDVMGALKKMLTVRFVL
# OR2T6 (Homo sapiens), sequence (Q8NHC8 whole entry): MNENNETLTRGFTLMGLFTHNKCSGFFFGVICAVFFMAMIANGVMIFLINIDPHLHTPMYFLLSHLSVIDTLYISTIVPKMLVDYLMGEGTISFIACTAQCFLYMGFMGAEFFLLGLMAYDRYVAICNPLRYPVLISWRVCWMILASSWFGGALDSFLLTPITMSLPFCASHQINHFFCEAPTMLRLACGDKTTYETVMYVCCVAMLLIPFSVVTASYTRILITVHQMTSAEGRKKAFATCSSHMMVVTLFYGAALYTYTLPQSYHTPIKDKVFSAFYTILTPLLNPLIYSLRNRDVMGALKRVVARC
# OR2T33 (Homo sapiens), sequence (Q8NG76 whole entry): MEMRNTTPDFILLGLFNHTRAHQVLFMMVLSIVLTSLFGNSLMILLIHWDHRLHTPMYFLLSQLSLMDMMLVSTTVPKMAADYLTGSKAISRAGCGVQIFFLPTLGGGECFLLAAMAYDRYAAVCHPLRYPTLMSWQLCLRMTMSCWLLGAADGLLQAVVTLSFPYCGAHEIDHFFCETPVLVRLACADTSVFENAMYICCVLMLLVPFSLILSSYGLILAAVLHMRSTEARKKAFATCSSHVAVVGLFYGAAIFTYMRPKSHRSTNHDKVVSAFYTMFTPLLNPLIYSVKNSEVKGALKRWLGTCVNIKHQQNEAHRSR
# OR2T6 C23G, sequence (as listed by the source, stated change not applied): as the sequence (Q8NHC8 whole entry) above, with C23G counted along it
# OR2T7 (Homo sapiens), sequence (P0C7T2 whole entry): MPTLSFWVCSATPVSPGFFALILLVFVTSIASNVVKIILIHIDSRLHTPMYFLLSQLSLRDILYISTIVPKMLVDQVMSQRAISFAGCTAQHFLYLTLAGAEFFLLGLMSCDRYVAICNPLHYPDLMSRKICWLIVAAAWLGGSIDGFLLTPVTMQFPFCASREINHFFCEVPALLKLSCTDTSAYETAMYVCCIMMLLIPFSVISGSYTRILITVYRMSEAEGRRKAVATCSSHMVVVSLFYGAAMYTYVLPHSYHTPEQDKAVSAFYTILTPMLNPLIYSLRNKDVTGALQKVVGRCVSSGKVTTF
structure (smiles),measurement,setting,value
Cc1cccc(C)c1,odorant receptor agonist call,[1],inactive
O=Cc1ccccc1,odorant receptor agonist call,[2],inactive
COc1ccc(C=O)cc1,odorant receptor agonist call,[1],inactive
Cc1c([N+](=O)[O-])c(C)c([N+](=O)[O-])c(C(C)(C)C)c1[N+](=O)[O-],odorant receptor agonist call,[3],inactive
same,odorant receptor agonist call,[2],inactive
same,odorant receptor agonist call,[4],inactive
same,odorant receptor agonist call,[1],inactive
same,odorant receptor agonist call,[5],inactive
same,odorant receptor agonist call,[6],inactive
same,odorant receptor agonist call,[7],inactive
C=CCOC(=O)Cc1ccccc1,odorant receptor agonist call,[3],inactive
same,odorant receptor agonist call,[2],inactive
same,odorant receptor agonist call,[4],inactive
same,odorant receptor agonist call,[1],inactive
same,odorant receptor agonist call,[5],inactive
same,odorant receptor agonist call,[8],inactive
same,odorant receptor agonist call,[9],inactive
same,odorant receptor agonist call,[6],inactive
same,odorant receptor agonist call,[10],inactive
O=CC=Cc1ccccc1,odorant receptor agonist call,[2],active
